Test results taken from ChEMBL document CHEMBL3576819, “Design, synthesis, biological evaluation and molecular docking studies of phenylpropanoid derivatives as potent anti-hepatitis B virus agents” (Eur J Med Chem, 2015).

Columns and labels:
[1] = Selectivity index, ratio of CC50 for human HepG2.2.15 cells to IC50 for Hepatitis B virus infected in human HepG2.2.15 cells assessed as inhibition of HBsAg secretion; type: functional
In short: (§1)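 Selectivity index computed as CC50/IC50, with CC50 from cell death of HepG2.2.15 cells after 9 days of treatment (OD 450 nm) and IC50 from 50% inhibition of HBeAg or HBsAg secretion in the same cells; medium with drug renewed every 3 d.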

[2] = Cytotoxicity against human HepG2.2.15 cells assessed as cell death after 9 days by MTT assay; type: cell-based, HepG2 2.2.15
In short: (§2)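 HepG2.2.15 cells (MEM, 10% FBS, 380 µg/ml G418, 37 °C, 5% CO2) seeded at 1×10^5 cells/ml, cultured 24 h, then exposed to various drug concentrations; drug-containing medium renewed every 3 d. OD read at 450 nm after 9 days; percent cell death calculated; CC50 = concentration killing 50% of cells. Means of at least two experiments.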

Hepatitis B virus [3] = experiment: Antiviral activity against Hepatitis B virus infected in human HepG2.2.15 cells assessed as inhibition of HBsAg secretion by ELISA; type: functional, organism-based; conditions: HepG2 2.2.15
In short: (§3)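 HepG2.2.15 cells (MEM, 10% FBS, 380 µg/ml G418) seeded at 1×10^5 cells/ml, held 24 h at 37 °C, then treated with various drug concentrations; medium with drug renewed every 3 d for up to 9 d. Culture medium sampled on days 3, 6 and 9, stored at -20 °C, and assayed for secreted antigen. Lamivudine as positive control; IC50 = 50% inhibition of secretion; means of at least two experiments.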

Hepatitis B virus [4] = experiment: Antiviral activity against Hepatitis B virus infected in human HepG2.2.15 cells assessed as inhibition of HBeAg secretion by ELISA; type: functional, organism-based; conditions: HepG2 2.2.15; in short: as §3
[5] = Selectivity index, ratio of CC50 for human HepG2.2.15 cells to IC50 for Hepatitis B virus infected in human HepG2.2.15 cells assessed as inhibition of HBeAg secretion; type: functional; in short: as §1
Hepatitis B virus [6] = experiment: Antiviral activity against Hepatitis B virus infected in human HepG2.2.15 cells assessed as inhibition of HBsAg secretion at 300 uM after 6 days by ELISA; type: functional; conditions: HepG2 2.2.15, 144 h; in short: as §3
Hepatitis B virus [7] = experiment: Antiviral activity against Hepatitis B virus infected in human HepG2.2.15 cells assessed as inhibition of HBsAg secretion at 75 uM after 6 days by ELISA; type: functional; conditions: HepG2 2.2.15, 144 h; in short: as §3
Hepatitis B virus [8] = experiment: Antiviral activity against Hepatitis B virus infected in human HepG2.2.15 cells assessed as inhibition of HBsAg secretion at 150 uM after 3 days by ELISA; type: functional; conditions: HepG2 2.2.15, 72 h; in short: as §3
Hepatitis B virus [9] = experiment: Antiviral activity against Hepatitis B virus infected in human HepG2.2.15 cells assessed as cell survival at 150 uM after 9 days (reference value: 100%); type: functional; conditions: HepG2 2.2.15, 216 h; in short: as §2
Hepatitis B virus [10] = experiment: Antiviral activity against Hepatitis B virus infected in human HepG2.2.15 cells assessed as inhibition of HBeAg secretion at 150 uM after 6 days by ELISA; type: functional; conditions: HepG2 2.2.15, 144 h; in short: as §3
Hepatitis B virus [11] = experiment: Antiviral activity against Hepatitis B virus infected in human HepG2.2.15 cells assessed as inhibition of HBsAg secretion at 75 uM after 9 days by ELISA; type: functional; conditions: HepG2 2.2.15, 216 h; in short: as §3
Hepatitis B virus [12] = experiment: Antiviral activity against Hepatitis B virus infected in human HepG2.2.15 cells assessed as inhibition of HBsAg secretion at 150 uM after 9 days by ELISA; type: functional; conditions: HepG2 2.2.15, 216 h; in short: as §3
Hepatitis B virus [13] = experiment: Antiviral activity against Hepatitis B virus infected in human HepG2.2.15 cells assessed as inhibition of HBeAg secretion at 37.5 uM after 6 days by ELISA; type: functional; conditions: HepG2 2.2.15, 144 h; in short: as §3
Hepatitis B virus [14] = experiment: Antiviral activity against Hepatitis B virus infected in human HepG2.2.15 cells assessed as inhibition of HBsAg secretion at 300 uM after 9 days by ELISA; type: functional; conditions: HepG2 2.2.15, 216 h; in short: as §3
Hepatitis B virus [15] = experiment: Antiviral activity against Hepatitis B virus infected in human HepG2.2.15 cells assessed as inhibition of HBeAg secretion at 75 uM after 3 days by ELISA; type: functional; conditions: HepG2 2.2.15, 72 h; in short: as §3
Hepatitis B virus [16] = experiment: Antiviral activity against Hepatitis B virus infected in human HepG2.2.15 cells assessed as inhibition of HBeAg secretion at 300 uM after 6 days by ELISA; type: functional; conditions: HepG2 2.2.15, 144 h; in short: as §3
Hepatitis B virus [17] = experiment: Antiviral activity against Hepatitis B virus infected in human HepG2.2.15 cells assessed as inhibition of HBeAg secretion at 150 uM after 3 days by ELISA; type: functional; conditions: HepG2 2.2.15, 72 h; in short: as §3
Hepatitis B virus [18] = experiment: Antiviral activity against Hepatitis B virus infected in human HepG2.2.15 cells assessed as cell survival at 300 uM after 9 days (reference value: 100%); type: functional; conditions: HepG2 2.2.15, 216 h; in short: as §2
Hepatitis B virus [19] = experiment: Antiviral activity against Hepatitis B virus infected in human HepG2.2.15 cells assessed as inhibition of HBeAg secretion at 37.5 uM after 3 days by ELISA; type: functional; conditions: HepG2 2.2.15, 72 h; in short: as §3
Hepatitis B virus [20] = experiment: Antiviral activity against Hepatitis B virus infected in human HepG2.2.15 cells assessed as cell survival at 75 uM after 9 days (reference value: 100%); type: functional; conditions: HepG2 2.2.15, 216 h; in short: as §2
Hepatitis B virus [21] = experiment: Antiviral activity against Hepatitis B virus infected in human HepG2.2.15 cells assessed as inhibition of HBeAg secretion at 75 uM after 6 days by ELISA; type: functional; conditions: HepG2 2.2.15, 144 h; in short: as §3
Hepatitis B virus [22] = experiment: Antiviral activity against Hepatitis B virus infected in human HepG2.2.15 cells assessed as inhibition of HBsAg secretion at 37.5 uM after 9 days by ELISA; type: functional; conditions: HepG2 2.2.15, 216 h; in short: as §3
Hepatitis B virus [23] = experiment: Antiviral activity against Hepatitis B virus infected in human HepG2.2.15 cells assessed as inhibition of HBeAg secretion at 37.5 uM after 9 days by ELISA; type: functional; conditions: HepG2 2.2.15, 216 h; in short: as §3
Hepatitis B virus [24] = experiment: Antiviral activity against Hepatitis B virus infected in human HepG2.2.15 cells assessed as inhibition of HBeAg secretion at 75 uM after 9 days by ELISA; type: functional; conditions: HepG2 2.2.15, 216 h; in short: as §3
Hepatitis B virus [25] = experiment: Antiviral activity against Hepatitis B virus infected in human HepG2.2.15 cells assessed as inhibition of HBsAg secretion at 75 uM after 3 days by ELISA; type: functional; conditions: HepG2 2.2.15, 72 h; in short: as §3
Hepatitis B virus [26] = experiment: Antiviral activity against Hepatitis B virus infected in human HepG2.2.15 cells assessed as inhibition of HBsAg secretion at 37.5 uM after 6 days by ELISA; type: functional; conditions: HepG2 2.2.15, 144 h; in short: as §3
Hepatitis B virus [27] = experiment: Antiviral activity against Hepatitis B virus infected in human HepG2.2.15 cells assessed as cell survival at 37.5 uM after 9 days (reference value: 100%); type: functional; conditions: HepG2 2.2.15, 216 h; in short: as §2
Hepatitis B virus [28] = experiment: Antiviral activity against Hepatitis B virus infected in human HepG2.2.15 cells assessed as inhibition of HBsAg secretion at 150 uM after 6 days by ELISA; type: functional; conditions: HepG2 2.2.15, 144 h; in short: as §3
Hepatitis B virus [29] = experiment: Antiviral activity against Hepatitis B virus infected in human HepG2.2.15 cells assessed as inhibition of HBeAg secretion at 150 uM after 9 days by ELISA; type: functional; conditions: HepG2 2.2.15, 216 h; in short: as §3
Hepatitis B virus [30] = experiment: Antiviral activity against Hepatitis B virus infected in human HepG2.2.15 cells assessed as inhibition of HBsAg secretion at 300 uM after 3 days by ELISA; type: functional; conditions: HepG2 2.2.15, 72 h; in short: as §3
Hepatitis B virus [31] = experiment: Antiviral activity against Hepatitis B virus infected in human HepG2.2.15 cells assessed as inhibition of HBeAg secretion at 300 uM after 3 days by ELISA; type: functional; conditions: HepG2 2.2.15, 72 h; in short: as §3
Hepatitis B virus [32] = experiment: Antiviral activity against Hepatitis B virus infected in human HepG2.2.15 cells assessed as inhibition of HBeAg secretion at 300 uM after 9 days by ELISA; type: functional; conditions: HepG2 2.2.15, 216 h; in short: as §3

For COc1cc(/C=C/C(=O)O)cc2c1OCO2, the “Ratio CC50/IC50” value [1] was 1.62, the CC50 at 216 h [2] was 667 µM and the IC50 (Hepatitis B virus [3]) was 411 µM. The IC50 (Hepatitis B virus [4]) was 477 µM and the “Ratio CC50/IC50” value [5] was 1.4.
In the case of O/N=C/c1ccccn1, the “Ratio CC50/IC50” value [1] is reported as 1.04, the CC50 at 216 h [2] is reported as 402 µM and the IC50 (Hepatitis B virus [3]) is reported as 387 µM. The IC50 (Hepatitis B virus [4]) was 469 µM and the “Ratio CC50/IC50” value [5] was 0.86.
In the case of O=C(O)/C=C/c1ccc2c(c1)OCO2, the “Ratio CC50/IC50” value [1] is reported as 1.16, the CC50 at 216 h [2] is reported as 503 µM and the IC50 (Hepatitis B virus [3]) is reported as 433 µM. For the same compound, the IC50 (Hepatitis B virus [4]) was 526 µM and the “Ratio CC50/IC50” value [5] was 0.96.
In the case of O=Cc1ccc2c(c1)OCO2 [PIPERONAL], the CC50 at 216 h [2] is reported as 1290 µM.
In the case of COc1cc(/C=C/C(=O)O)cc(OC)c1OC [SINAPIC ACID METHYL ETHER], the “Ratio CC50/IC50” value [1] is reported as less than 1.39, the CC50 at 216 h [2] is reported as 834 µM and the IC50 (Hepatitis B virus [3]) is reported as greater than 600 µM. The IC50 (Hepatitis B virus [4]) was greater than 600 µM and the “Ratio CC50/IC50” value [5] was less than 1.39.
In the case of COc1cc(C=O)cc2c1OCO2, the CC50 at 216 h [2] is reported as 1080 µM.
In the case of COc1ccc(/C=C/C(=O)O/N=C/c2ccccn2)cc1OC, the inhibition at 300 µM (Hepatitis B virus [6]) is reported as 32.8%, the inhibition at 75 µM (Hepatitis B virus [7]) is reported as 19.5% and the “Ratio CC50/IC50” value [1] is reported as 3.59. It also gave an inhibition at 150 µM (Hepatitis B virus [8]) of 10.8%, a CC50 at 216 h [2] of 545 µM and an IC50 (Hepatitis B virus [3]) of 152 µM. The IC50 (Hepatitis B virus [4]) was 162 µM, the viability at 150 µM (Hepatitis B virus [9]) was 102% and the “Ratio CC50/IC50” value [5] was 3.37. The inhibition at 150 µM (Hepatitis B virus [10]) was 47.4%, the inhibition at 75 µM (Hepatitis B virus [11]) was 36.7% and the inhibition at 150 µM (Hepatitis B virus [12]) was 54.5%. It also gave an inhibition at 37.5 µM (Hepatitis B virus [13]) of 24.7%, an inhibition at 300 µM (Hepatitis B virus [14]) of 61.3% and an inhibition at 75 µM (Hepatitis B virus [15]) of 27.7%. For the same compound, the inhibition at 300 µM (Hepatitis B virus [16]) was 56.9%, the inhibition at 150 µM (Hepatitis B virus [17]) was 36.7% and the viability at 300 µM (Hepatitis B virus [18]) was 99.5%. The inhibition at 37.5 µM (Hepatitis B virus [19]) was 19.3%, the viability at 75 µM (Hepatitis B virus [20]) was 104% and the inhibition at 75 µM (Hepatitis B virus [21]) was 32.9%. For the same compound, the inhibition at 37.5 µM (Hepatitis B virus [22]) was 19.8%, the inhibition at 37.5 µM (Hepatitis B virus [23]) was 27% and the inhibition at 75 µM (Hepatitis B virus [24]) was 40.3%. The inhibition at 75 µM (Hepatitis B virus [25]) was 2.54%, the inhibition at 37.5 µM (Hepatitis B virus [26]) was 11.2% and the viability at 37.5 µM (Hepatitis B virus [27]) was 107%. For the same compound, the inhibition at 150 µM (Hepatitis B virus [28]) was 26.8%, the inhibition at 150 µM (Hepatitis B virus [29]) was 48.4% and the inhibition at 300 µM (Hepatitis B virus [30]) was 13.3%. The inhibition at 300 µM (Hepatitis B virus [31]) was 50.4% and the inhibition at 300 µM (Hepatitis B virus [32]) was 59.2%.
In the case of COc1cc(C=O)cc(OC)c1OC, the CC50 at 216 h [2] is reported as greater than 1500 µM.
